This is an account of results in ChEMBL document CHEMBL1123603, “Synthesis of angiotensin II antagonists with variations in position 5” (J Med Chem, 1987).

Assay [1] has as its target T1, Angiotensin II receptor (Rattus norvegicus, UniProt P29089+P25095+P35351).
T1 sequence (P29089 whole entry): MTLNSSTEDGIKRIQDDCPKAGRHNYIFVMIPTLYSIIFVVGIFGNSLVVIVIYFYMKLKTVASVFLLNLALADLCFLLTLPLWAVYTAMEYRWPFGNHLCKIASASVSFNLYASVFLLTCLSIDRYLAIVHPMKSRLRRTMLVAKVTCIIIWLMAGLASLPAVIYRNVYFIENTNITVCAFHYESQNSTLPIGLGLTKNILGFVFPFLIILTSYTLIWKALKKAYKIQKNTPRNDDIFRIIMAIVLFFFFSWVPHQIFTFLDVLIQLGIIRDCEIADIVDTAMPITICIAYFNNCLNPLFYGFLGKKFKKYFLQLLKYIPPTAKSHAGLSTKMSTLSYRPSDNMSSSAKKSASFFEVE
T1 sequence (P25095 whole entry): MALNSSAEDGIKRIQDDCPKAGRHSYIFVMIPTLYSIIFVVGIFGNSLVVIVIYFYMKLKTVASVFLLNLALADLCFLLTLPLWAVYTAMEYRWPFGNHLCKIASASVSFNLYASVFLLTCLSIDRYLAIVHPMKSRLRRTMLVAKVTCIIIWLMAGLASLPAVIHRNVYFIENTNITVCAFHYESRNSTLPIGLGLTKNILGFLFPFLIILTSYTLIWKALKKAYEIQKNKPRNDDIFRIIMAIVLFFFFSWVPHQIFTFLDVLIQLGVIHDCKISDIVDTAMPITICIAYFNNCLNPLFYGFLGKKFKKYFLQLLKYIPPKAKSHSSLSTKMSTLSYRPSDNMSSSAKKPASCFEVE
T1 sequence (P35351 whole entry): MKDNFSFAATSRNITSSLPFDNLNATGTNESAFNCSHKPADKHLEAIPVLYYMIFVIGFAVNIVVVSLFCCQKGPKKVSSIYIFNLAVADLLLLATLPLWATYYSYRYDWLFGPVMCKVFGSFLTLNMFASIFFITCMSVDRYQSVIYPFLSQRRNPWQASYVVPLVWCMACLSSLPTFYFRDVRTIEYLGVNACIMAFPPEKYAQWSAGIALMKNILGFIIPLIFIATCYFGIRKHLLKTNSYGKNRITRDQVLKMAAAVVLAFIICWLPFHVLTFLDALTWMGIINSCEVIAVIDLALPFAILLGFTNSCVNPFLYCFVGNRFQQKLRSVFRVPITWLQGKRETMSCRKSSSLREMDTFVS
In words: Antagonistic effect against Angiotensin II receptor in zona glomerulosa. In kind it is functional. The gist of the method:
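Dispersed zona glomerulosa cells from male CFY rats, 250–300 g. Capsules digested with collagenase 2 mg/mL and DNase 0.1 mg/mL, 2 × 25 min at 37 °C. Cells 3.0–3.5 × 10⁶/mL in Krebs–Ringer glucose buffer, 5 g/L albumin. Antagonists 2 × 10⁻¹²–2 × 10⁻⁶ M, alone or with 2 × 10⁻⁸ M AII, duplicate or triplicate. Aldosterone by RIA after CHCl3 extraction; pA2 values.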

Assay [2] concerns Rattus norvegicus. Put plainly: Tested in vivo on the angiotensin II induced rise of blood pressure after intravenous administration of 1.25 ug/kg in conscious rats. It is filed as functional. The gist of the method:
(§1)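 Conscious, free-moving rats, carotid artery linked to a pressure transducer 24 h after surgery. One analogue per rat, in 0.9% NaCl with 5 g/L BSA, given as a 10-s iv bolus into the jugular vein. Doses 1.25–20 μg/kg in random order, one every 20 min. Maximal blood pressure rise recorded; 6 rats; ANOVA with Dunnett's test.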

Assay [3] has as its system Rattus norvegicus. In words: Tested in vivo on the angiotensin II induced rise of blood pressure after intravenous administration of 10 ug/kg in conscious rats. In kind it is functional. The gist of the method: as §1
Assay [4] has as its system Rattus norvegicus. Put plainly: Tested in vivo on the angiotensin II induced rise of blood pressure after intravenous administration of 2.5 ug/kg in conscious rats. It is filed as functional. In outline: as §1
Assay [5] concerns Rattus norvegicus. Put plainly: Tested in vivo on the angiotensin II induced rise of blood pressure after intravenous administration of 20 ug/kg in conscious rats. It is filed as functional. In outline: as §1
For assay [6], the system named is Rattus norvegicus. In words: Tested in vivo on the angiotensin II induced rise of blood pressure after intravenous administration of 5 ug/kg in conscious rats. It is filed as functional. In outline:
as §1

Assay [7] concerns the target Angiotensin II receptor (Oryctolagus cuniculus). In words: Antagonistic effect against Angiotensin II receptor in rabbit aortic strip.

Square brackets hold non-standard residues; d marks the D form. Peptide text beside a SMILES is read from it. * marks the point of attachment. Gly(cPent) = N[C@H](C(=O)O)C1CCCC1; Chg = N[C@H](C(=O)O)C1CCCCC1; Lac = C[C@H](O)C(=O)O; Glycolyl = O=C(CO)*; Sar = CNCC(=O)O

By pA2 is commonly meant the negative logarithm of the molar antagonist concentration that doubles the agonist concentration needed for the same response. Read a low pA2 as a weaker antagonist.

For `CC(C)[C@H](NC(=O)[C@H](CCCN=C(N)N)NC(=O)CO)C(=O)N[C@@H](Cc1ccc(O)cc1)C(=O)N[C@H](C(=O)N[C@@H](Cc1c[nH]cn1)C(=O)N1CCC[C@H]1C(=O)O[C@@H](C)C(=O)O)C1CCCCC1` (Glycolyl-RVY[Chg]HP[Lac]-OH), the pA2 in assay [1] was found to be 8.614; in assay [7], 9.53. The Blood pressure in assay [2] amounted to 6.7 mmHg; in assay [3], 14.1 mmHg; in assay [4] it was 7.5 mmHg; in assay [5] it was 15.8 mmHg; in assay [6], 17.5 mmHg.

As for `CNCC(=O)N[C@@H](CCCN=C(N)N)C(=O)N[C@H](C(=O)N[C@@H](Cc1ccc(O)cc1)C(=O)N[C@H](C(=O)N[C@@H](Cc1c[nH]cn1)C(=O)N1CCC[C@H]1C(=O)N[C@@H](C)C(=O)O)C1CCCC1)C(C)C`, the pA2 in assay [1] came to 9.933; in assay [7], 9.42. The Blood pressure turned out to be 5.8 mmHg in assay [2]; 17.5 mmHg in assay [3]; 10 mmHg in assay [4]; 14.2 mmHg in assay [5]; 10 mmHg in assay [6].

Regarding `CNCC(=O)N[C@@H](CCCNC(=N)N)C(=O)N[C@H](C(=O)N[C@@H](Cc1ccc(O)cc1)C(=O)N[C@H](C(=O)N[C@@H](Cc1cnc[nH]1)C(=O)N1CCC[C@H]1C(=O)N[C@@H](C)C(=O)O)C(C)C)C(C)C` [SARALASIN], the Blood pressure was 7.9 mmHg in assay [2]; 15 mmHg in assay [3]; 9.3 mmHg in assay [4]; 20 mmHg in assay [5]; 12.1 mmHg in assay [6].

Turning to `CNCC(=O)N[C@@H](CCCN=C(N)N)C(=O)N[C@H](C(=O)N[C@@H](Cc1ccc(O)cc1)C(=O)N[C@H](C(=O)N[C@@H](Cc1c[nH]cn1)C(=O)N1CCC[C@H]1C(=O)N[C@@H](C)C(=O)O)C1CCCCC1)C(C)C`, the pA2 was found to be 9.981 in assay [1] and 11.18 in assay [7]. The Blood pressure in assay [2] is reported as 10.29 mmHg; in assay [3] it was 16.4 mmHg; in assay [4], 17.9 mmHg; in assay [6], 16.9 mmHg.

For `CC(C)[C@H](NC(=O)[C@H](CCCN=C(N)N)NC(=O)[C@H](C)O)C(=O)N[C@@H](Cc1ccc(O)cc1)C(=O)N[C@H](C(=O)N[C@@H](Cc1c[nH]cn1)C(=O)N1CCC[C@H]1C(=O)O[C@@H](C)C(=O)O)C1CCCC1` (H-[Lac]RVY[Gly(cPent)]HP[Lac]-OH), the pA2 in assay [1] stood at 8.392; in assay [7] it was 8.52. Also, the Blood pressure in assay [2] is recorded as 5.8 mmHg; in assay [3], 10 mmHg; in assay [4], 5 mmHg; in assay [5], 15 mmHg; in assay [6], 5 mmHg.

As for `CNCC(=O)N[C@@H](CCCN=C(N)N)C(=O)N[C@H](C(=O)N[C@@H](Cc1ccc(O)cc1)C(=O)N[C@H](C(=O)N[C@@H](Cc1c[nH]cn1)C(=O)N1CCC[C@H]1C(=O)O[C@@H](C)C(=O)O)C1CCCC1)C(C)C` (H-[Sar]RVY[Gly(cPent)]HP[Lac]-OH), the pA2 amounted to 9.649 in assay [1] and 11.09 in assay [7]. Moreover, the Blood pressure in assay [2] is reported as 5 mmHg; in assay [3], 11.7 mmHg; in assay [4], 10 mmHg; in assay [5] it was 11.7 mmHg; in assay [6], 9.2 mmHg.

As for `CC[C@H](C)[C@H](NC(=O)[C@H](Cc1ccc(O)cc1)NC(=O)[C@@H](NC(=O)[C@H](CCCN=C(N)N)NC(=O)[C@H](C)O)C(C)C)C(=O)N[C@@H](Cc1c[nH]cn1)C(=O)N1CCC[C@H]1C(=O)O[C@@H](C)C(=O)O`, the pA2 is on record as 7.999 in assay [1] and 9.5 in assay [7]. For the same molecule, the Blood pressure in assay [2] came out at 4.2 mmHg; in assay [3] it was 10 mmHg; in assay [4] it was 5.8 mmHg; in assay [5], 16.7 mmHg; in assay [6], 11.7 mmHg.

As to `CNCC(=O)N[C@@H](CCCN=C(N)N)C(=O)N[C@H](C(=O)N[C@@H](Cc1ccc(O)cc1)C(=O)N[C@H](C(=O)N[C@@H](Cc1c[nH]cn1)C(=O)N1CCC[C@H]1C(=O)O[C@@H](C)C(=O)O)C1CCCCC1)C(C)C` (H-[Sar]RVY[Chg]HP[Lac]-OH), the figures for the pA2 in assay [1] and in assay [7] were 10.39 and 11.29, respectively. The Blood pressure is 3.6 mmHg in assay [2]; 8.6 mmHg in assay [3]; 5.7 mmHg in assay [4]; 8.3 mmHg in assay [5]; 12.1 mmHg in assay [6].
